Assay results reported in PubChem BioAssay AID504417 (Johns Hopkins Ion Channel Center, 2011).
Calls of active or inactive are those of the source.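 Rule for the calls: active = potentiation or inhibition of the KCNQ1 potassium channel at any tested concentration, with a dose response curve obtained; inactive = no effect at any concentration, or no dose response.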

Target: Potassium voltage-gated channel subfamily KQT member 1 (Homo sapiens) (UniProt P51787)
Assay: KCNQ1 thallium flux concentration-response – KCNQ1-expressing cells, selectivity assay for KCNQ2 activator project, dose response (AID 504417)
Conditions: FluxOR thallium flux fluorescence; series mostly up to 30 µM
Outline: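 Controls – stimulated vehicle wells and unstimulated blank wells · Assay system – CHO cells expressing the KCNQ1 potassium channel · Measured by – kinetic FluxOR Tl+ flux fluorescence · Schedule – dye load 90 min, compound 20 min, room temperature · Measure – fluorescence change (max minus min) over baseline, normalized to vehicle and blank controls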

Chain of Potassium voltage-gated channel subfamily KQT member 1 (Homo sapiens) (P51787 whole entry, looked up): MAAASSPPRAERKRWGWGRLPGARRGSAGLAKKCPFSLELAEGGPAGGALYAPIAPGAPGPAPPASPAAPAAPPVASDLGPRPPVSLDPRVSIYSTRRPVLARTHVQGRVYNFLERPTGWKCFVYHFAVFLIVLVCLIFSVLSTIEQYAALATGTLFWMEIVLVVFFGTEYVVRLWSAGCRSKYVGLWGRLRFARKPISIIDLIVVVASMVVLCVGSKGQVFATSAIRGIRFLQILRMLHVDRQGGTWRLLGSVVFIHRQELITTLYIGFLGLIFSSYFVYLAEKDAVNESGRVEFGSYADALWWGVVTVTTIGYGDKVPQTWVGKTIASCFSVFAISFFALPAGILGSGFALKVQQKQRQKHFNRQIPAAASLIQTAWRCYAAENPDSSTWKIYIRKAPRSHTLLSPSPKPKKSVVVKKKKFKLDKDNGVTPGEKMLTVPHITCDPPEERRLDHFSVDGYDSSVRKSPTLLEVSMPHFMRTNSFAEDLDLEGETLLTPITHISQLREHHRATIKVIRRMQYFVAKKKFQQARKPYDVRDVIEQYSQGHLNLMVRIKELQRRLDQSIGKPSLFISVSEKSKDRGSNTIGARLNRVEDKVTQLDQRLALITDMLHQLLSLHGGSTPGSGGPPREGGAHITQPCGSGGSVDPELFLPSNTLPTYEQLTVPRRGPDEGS

| Compound | outcome |
| --- | --- |
| Cc1ccc(C)c(NC(=O)C2CC3CCC2C3)c1 (stereo not given) | inactive |
| Cc1cccc(C)c1NC(=O)C1CC2CCC1C2 (stereo not given) | inactive |
| Cc1cc(C)c(NC(=O)C2CC3CCC2C3)c(C)c1 (stereo not given) | inactive |
| Cc1cc(C)c(NC(=O)CC(C)(C)C)c(Cl)c1 | inactive |
| CCCCC(=O)Nc1c(C)cc(C)cc1Cl | inactive |
